Test results taken from ChEMBL document CHEMBL1649390, “New (RS)-benzoxazepin-purines with antitumour activity: The chiral switch from (RS)-2,6-dichloro-9-[1-(p-nitrobenzenesulfonyl)-1,2,3,5-tetrahydro-4,1-benzoxazepin-3-yl]-9H-purine” (Eur J Med Chem, 2011).
pIC50: −log10 of the molar value.

What was measured:
Mus musculus [1] = test: Acute toxicity in BALB/c mouse assessed as mortality up to 50 mg/kg, po after 2 weeks; assay type: organism-based; design: dose 50 mg/kg, route oral; details: in vivo, 336 h
Summary of the method: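 Female BALB/c mice, six weeks old (about 20 g), were dosed once by gavage at 0.05, 0.5, 5 and 50 mg/kg (n = 25) in 0.25 mL of 0.9% NaCl/DMSO. Controls received saline or DMSO alone. Body weight and signs of systemic toxicity (listlessness, weight loss) and local toxicity (alopecia, skin reaction, leg motility) were checked twice weekly over 2 weeks.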

MCF7 [2] = test: Cell cycle arrest in human MCF7 cells assessed as accumulation at S phase after 48 hrs using propidium iodide staining by flow cytometry (reference value: 8.55 +/- 0.40 %); assay type: functional
MCF7 [3] = test: Induction of apoptosis in human MCF7 cells assessed as cell viability at IC50 concentration after 24 hrs using V-FITC and propidium iodide staining by flow cytometry (reference value: 90.42 +/- 0.63 %); assay type: functional
[4] = Cell cycle arrest in human MCF10A cells assessed as accumulation at G2/M phase after 48 hrs using propidium iodide staining by flow cytometry (reference value: 12.55 +/- 0.68 %); assay type: ADME, cell-based; details: mcf-10a
[5] = Cytotoxicity against human MCF10A cells […] by SRB assay; assay type: cell-based; details: MCF-10A
MDA-MB-231 [6] = test: Cell cycle arrest in human MDA-MB-231 cells assessed as accumulation at G0/G1 phase after 48 hrs using propidium iodide staining by flow cytometry (reference value: 42.06 +/- 0.01 %); assay type: functional
MCF7 [7] = test: Induction of apoptosis in human MCF7 cells assessed as necrotic cells at IC50 concentration after 48 hrs using V-FITC and propidium iodide staining by flow cytometry (reference value: 12.61 +/- 7.50 %); assay type: functional
MDA-MB-231 [8] = test: Cytotoxicity against human MDA-MB-231 cells expressing high level of p53 […]; assay type: functional, cell-based
[9] = Therapeutic index, ratio of IC50 for human MCF10A cells to IC50 for human MCF7 cells expressing wild type p53 and ras mutant; assay type: cell-based; details: MCF10A cells versus MCF7 cells (wild type p53, ras mutant), read-out: Ratio IC50
Summary of the method: (§1)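 Ratio of IC50 in non-tumour MCF-10A to IC50 in the tumour line, both from the SRB growth assay described for cytotoxicity.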

MCF7 [10] = test: Induction of apoptosis in human MCF7 cells assessed as viable cells at IC50 concentration after 48 hrs using V-FITC and propidium iodide staining by flow cytometry (reference value: 86.26 +/- 7.25 %)
Mus musculus [11] = test: Acute toxicity in BALB/c mouse assessed as mortality up to 200 mg/kg, ip after 2 weeks; assay type: organism-based; design: dose 200 mg/kg, route intraperitoneal; details: in vivo, 336 h
Summary of the method: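 Six-week-old female BALB/c mice (about 20 g) were given a single i.p. bolus at 50, 75, 100, 150 and 200 mg/kg (n = 25), dissolved in 0.25 mL of 0.9% NaCl/DMSO. Vehicle controls received saline or DMSO alone. Mice were weighed and scored twice weekly for 2 weeks for systemic toxicity (listlessness, weight loss) and local toxicity (alopecia, skin reaction, leg motility).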

MCF7 [12] = test: Cell cycle arrest in human MCF7 cells assessed as accumulation at G0/G1 phase after 48 hrs using propidium iodide staining by flow cytometry (reference value: 89.88 +/- 1.73 %); assay type: functional
MDA-MB-231 [13] = test: Cell cycle arrest in human MDA-MB-231 cells assessed as accumulation at G2/M phase after 48 hrs using propidium iodide staining by flow cytometry (reference value: 31.59 +/- 0.03 %); assay type: functional
MCF7 [14] = test: Induction of apoptosis in human MCF7 cells assessed as early apoptotic cells at IC50 concentration after 48 hrs using V-FITC and propidium iodide staining by flow cytometry relative to control; assay type: functional
MDA-MB-231 [15] = test: Cell cycle arrest in human MDA-MB-231 cells assessed as accumulation at S phase after 48 hrs using propidium iodide staining by flow cytometry (reference value: 26.35 +/- 0.03 %); assay type: functional
MCF7 [16] = test: Induction of apoptosis in human MCF7 cells assessed as necrotic cells at IC50 concentration after 24 hrs using V-FITC and propidium iodide staining by flow cytometry (reference value: 9.55 +/- 0.21 %); assay type: functional
MCF7 [17] = test: Cytotoxicity against human MCF7 cells expressing wild type p53 and ras mutant […]; assay type: functional, cell-based
[18] = Cell cycle arrest in human MCF10A cells assessed as accumulation at G0/G1 phase after 48 hrs using propidium iodide staining by flow cytometry (reference value: 65.70 +/- 1.14 %); assay type: ADME, cell-based; details: mcf-10a
MCF7 [19] = test: Induction of apoptosis in human MCF7 cells assessed as late apoptotic cells at IC50 concentration after 24 hrs using V-FITC and propidium iodide staining by flow cytometry (reference value: 1.11 +/- 0.24 %); assay type: functional
[20] = Therapeutic index, ratio of IC50 for human MCF10A cells to IC50 for human MDA-MB-231 cells expressing high level of p53; assay type: cell-based; details: MCF10A cells versus MDA-MB-231 cells (high level of p53), read-out: Ratio IC50; summary of the method: as §1
[21] = Cell cycle arrest in human MCF10A cells assessed as accumulation at S phase after 48 hrs using propidium iodide staining by flow cytometry (reference value: 21.78 +/- 0.46 %); assay type: ADME, cell-based; details: mcf-10a
MCF7 [22] = test: Cell cycle arrest in human MCF7 cells assessed as accumulation at G2/M phase after 48 hrs using propidium iodide staining by flow cytometry (reference value: 1.57 +/- 2.12 %); assay type: functional
MCF7 [23] = test: Induction of apoptosis in human MCF7 cells assessed as late apoptotic cells at IC50 concentration after 24 hrs using V-FITC and propidium iodide staining by flow cytometry (reference value: 0.03 +/- 0.01 %); assay type: functional
MCF7 [24] = test: Induction of apoptosis in human MCF7 cells assessed as early apoptotic cells at IC50 concentration after 24 hrs using V-FITC and propidium iodide staining by flow cytometry relative to control; assay type: functional

SMILES: O=[N+]([O-])c1ccc(S(=O)(=O)N2CC(n3cnc4c(Cl)nc(Cl)nc43)OCc3ccccc32)cc1 (racemic)
- Activity (Mus musculus [1]): Non-toxic
- Activity (MCF7 [2]): 8.55%
- Activity (MCF7 [3]): 94.16%
- Activity [4]: 11.92%
- pIC50 [5]: 5.74
- Activity (MDA-MB-231 [6]): 45.4%
- Activity (MCF7 [7]): 16.13%
- pIC50 (MDA-MB-231 [8]): 6.78
- selectivity ratio [9]: 5.14
- viability (MCF7 [10]): 46.65%
- Activity (Mus musculus [11]): Non-toxic
- Activity (MCF7 [12]): 87.2%
- Activity (MDA-MB-231 [13]): 25.4%
- Activity (MCF7 [14]): 23.38%
- Activity (MDA-MB-231 [15]): 29.36%
- Activity (MCF7 [16]): 4.93%
- pIC50 (MCF7 [17]): 6.45
- Activity [18]: 65.94%
- Activity (MCF7 [19]): 13.84%
- selectivity ratio [20]: 11
- Activity [21]: 22.14%
- Activity (MCF7 [22]): 1.57%
- Activity (MCF7 [23]): 0.23%
- Activity (MCF7 [24]): 0.66%
